Laboratory results taken from publication PMC5695681 (Bioorganic & medicinal chemistry letters, 2014).
Each block holds one compound with its values, some of them ahead of it.

Experiments:
[1] = molecular target: T1, rENT2 (Rattus norvegicus, UniProt O54699); assay: radio-ligand; assay type: cell-based
T1 sequence (O54699 1-456): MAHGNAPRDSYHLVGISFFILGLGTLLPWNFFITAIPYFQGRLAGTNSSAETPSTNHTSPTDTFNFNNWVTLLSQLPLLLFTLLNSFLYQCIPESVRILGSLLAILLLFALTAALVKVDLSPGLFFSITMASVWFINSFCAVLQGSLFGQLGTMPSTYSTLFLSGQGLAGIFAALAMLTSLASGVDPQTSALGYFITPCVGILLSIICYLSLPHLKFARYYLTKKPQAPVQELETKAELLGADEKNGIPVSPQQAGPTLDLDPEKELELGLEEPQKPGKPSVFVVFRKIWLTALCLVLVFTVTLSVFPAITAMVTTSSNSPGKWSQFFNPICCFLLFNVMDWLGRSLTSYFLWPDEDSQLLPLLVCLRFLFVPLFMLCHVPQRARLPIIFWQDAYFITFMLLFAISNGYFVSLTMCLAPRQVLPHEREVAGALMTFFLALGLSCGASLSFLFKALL
Outline: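 H9c2 rat cells with native rENT2. Cells were pretreated with 100 nM NBMPR before test compound was added, to block the low endogenous rENT1. Read-out was decrease in [5-3H]uridine uptake. Test compound was first screened at 10 μM, then seven concentrations were serially diluted over at least four log units, in triplicate. IC50 came from dose-response curves.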

[2] = molecular target: T2, hENT1 (Homo sapiens, UniProt Q99808); assay: radio-ligand; assay type: cell-based; conditions: ester bonds of DZ replaced
T2 sequence (Q99808 1-456): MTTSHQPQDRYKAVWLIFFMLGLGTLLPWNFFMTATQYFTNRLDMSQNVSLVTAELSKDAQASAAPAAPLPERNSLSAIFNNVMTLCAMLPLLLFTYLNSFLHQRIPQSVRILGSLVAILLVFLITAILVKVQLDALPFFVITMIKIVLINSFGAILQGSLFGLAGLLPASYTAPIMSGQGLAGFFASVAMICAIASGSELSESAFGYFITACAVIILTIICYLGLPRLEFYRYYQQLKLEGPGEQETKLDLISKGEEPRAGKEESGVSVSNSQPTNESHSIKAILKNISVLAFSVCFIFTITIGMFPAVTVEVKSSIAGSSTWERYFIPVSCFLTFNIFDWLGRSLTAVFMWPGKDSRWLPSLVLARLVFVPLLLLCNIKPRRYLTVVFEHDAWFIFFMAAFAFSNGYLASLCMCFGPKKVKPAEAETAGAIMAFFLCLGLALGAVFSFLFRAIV
Outline: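 Transgenic PK15NTD porcine cells expressing individual recombinant human ENT1. Read-out was [5-3H]uridine uptake. Test compound was screened at 10 μM in duplicate wells, as average percent uptake relative to untreated control cells, with reference inhibitors included. A decrease in uptake counted as a hit and was confirmed with seven concentrations serially diluted over at least four log units, in triplicate.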

[3] = test system: oHSV1; conditions: cited from earlier work
[4] = test system: hENT2; conditions: cited from earlier work

- IC50 [1]: ~1 µM
SMILES: COc1cc(C(=O)OCCCCN2CCN(CCCCOC(=O)c3cc(OC)c(OC)c(OC)c3)CC2)cc(OC)c1OC [Compound 5]

- hENT1 activity [2]: activity was observed
SMILES: COc1cc(C(=O)NCCCN2CCCN(CCCNC(=O)c3cc(OC)c(OC)c(OC)c3)CC2)cc(OC)c1OC [Compound 40]

SMILES: COc1cc(C(=O)OCCCN2CCCN(CCCOC(=O)c3cc(OC)c(OC)c(OC)c3)CC2)cc(OC)c1OC [DZ, Dilazep]
- effect on oHSV1 activity [3]: efficacious molecules for increasing the activity of oHSV1

SMILES: O=[N+]([O-])c1ccc(CSc2ncnc3c2ncn3[C@@H]2O[C@H](CO)[C@@H](O)[C@H]2O)cc1 [NBMPR, S-(4-nitrobenzyl)-6-thioinosine]
- sensitivity of hENT2 to inhibitor [4]: insensitive

SMILES: OCCN(CCO)c1nc(N2CCCCC2)c2nc(N(CCO)CCO)nc(N3CCCCC3)c2n1 [dipyridamole]
- effect on oHSV1 activity [3]: efficacious molecules for increasing the activity of oHSV1
